Data taken from ChEMBL document CHEMBL1152933, “Synthesis and evaluation of novel 7-azaindazolyl-indolyl-maleimide derivatives as antitumor agents and protein kinase C inhibitors” (Bioorg Med Chem, 2009).
Activity calls are given as the source filed them. The calls are words filed in the database; no cut-off is given here.

How the values were obtained:
[1] = Antiproliferative activity against human ECA109 cells after 48 hrs by MTT assay; assay type: functional, cell-based; settings: ECa-109, 48 h
Method in brief: (§1)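 MTT assay after 48 h incubation with compound. MTT (5.0 mg/mL stock in RPMI-1640) was added and incubated a further 4 h at 37 °C. Formazan was dissolved in DMSO and absorbance read at 570 nm. IC50 is the concentration giving 50% decrease in cell growth, computed from dose-effect analysis. Triplicate wells, three independent experiments, values are means.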

A549 = assay: Antiproliferative activity against human A549 cells after 48 hrs by MTT assay; assay type: functional, cell-based; settings: A549, 48 h; method in brief: as §1
K562 = assay: Antiproliferative activity against human K562 cells after 48 hrs by MTT assay; assay type: functional, cell-based; settings: K562, 48 h; method in brief: as §1
KB [2] = assay: Antiproliferative activity against human KB cells after 48 hrs by MTT assay; assay type: functional, cell-based; method in brief: as §1
SMMC-7721 = assay: Antiproliferative activity against human SMMC7721 cells after 48 hrs by MTT assay; assay type: functional, cell-based; settings: SMMC-7721, 48 h; method in brief: as §1
[3] = Inhibition of PKC by […] assay
Method in brief: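 Recombinant PKC was incubated with reaction mixture containing a fluorescent PepTag PKC-specific peptide substrate at 30 °C for 30 min, then stopped by boiling. Phosphorylated (−1) and nonphosphorylated (+1) peptide were separated on 0.8% agarose in 50 mM Tris-HCl pH 8.0 at 100 V for 15 min and visualized under UV. IC50 values are means of three experiments.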

KB [4] = assay: Antiproliferative activity against human KB cells at 10 uM after 48 hrs by MTT assay; assay type: functional, cell-based
KB [5] = assay: Induction of apoptosis in human KB cells assessed as DNA fragmentation at 10 uM after 48 hrs by agarose gel electrophoresis; assay type: functional, cell-based
Method in brief: (§2)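 KB cells were treated 48 h with 10 or 20 µM, then lysed in EDTA/Tris pH 8.0/SDS/proteinase K buffer at 37 °C for 12 h, followed by RNase 1 h at 37 °C. DNA was phenol/chloroform extracted and ethanol precipitated, then run on 1.5% agarose gel with ethidium bromide and photographed for laddering.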

KB [6] = assay: Induction of apoptosis in human KB cells assessed as DNA fragmentation at 20 uM after 48 hrs by agarose gel electrophoresis; assay type: functional, cell-based; method in brief: as §2
KB [7] = assay: Induction of apoptosis in human KB cells assessed as increase in caspase 3/7 activity at 10 uM after 48 hrs; assay type: functional, cell-based
Method in brief: (§3)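 KB cells were cultured 48 h with 10 or 20 µM, then caspase-3/7 activity was measured with a Caspase-Glo 3/7 kit per the kit protocol and compared with control cells.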

KB [8] = assay: Induction of apoptosis in human KB cells assessed as increase in caspase 3/7 activity at 20 uM after 48 hrs; assay type: functional, cell-based; method in brief: as §3
KB [9] = assay: Induction of apoptosis in human KB cells assessed as increase in JNK expression at 20 uM after 48 hrs by Western blotting; assay type: functional, cell-based
Method in brief: (§4)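 KB cells were treated 48 h with 10 or 20 µM, then lysed in NaCl/Tris pH 8.0/EGTA/EDTA/NaF/β-glycerophosphate/Triton/NP-40/PMSF buffer. Protein was quantified by BCA. Equal protein was run on 10–12% Tris-glycine gels and blotted. Blots were probed for JNK, Bax, Bcl-2, procaspase-9, procaspase-3 and tubulin, with HRP secondary and ECL detection. Bax/Bcl-2 ratio was derived from the blots.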

KB [10] = assay: Induction of apoptosis in human KB cells assessed as decrease in BCL-2 expression at 20 uM after 48 hrs by Western blotting; assay type: functional, cell-based; method in brief: as §4
KB [11] = assay: Induction of apoptosis in human KB cells assessed as decrease in procaspase-9 expression at 20 uM after 48 hrs by Western blotting; assay type: functional, cell-based; method in brief: as §4
KB [12] = assay: Induction of apoptosis in human KB cells assessed as decrease in procaspase-3 expression at 20 uM after 48 hrs by Western blotting; assay type: functional, cell-based; method in brief: as §4
KB [13] = assay: Induction of apoptosis in human KB cells assessed as increase in Bax/Bcl-2 ratio at 20 uM after 48 hrs by Western blotting; assay type: functional, cell-based; method in brief: as §4
KB [14] = assay: Antiproliferative activity against human KB cells at 20 uM after 48 hrs by light microscopy

| Structure (SMILES) | IC50 [1] | IC50 (A549) | IC50 (K562) | IC50 (KB [2]) | IC50 (SMMC-7721) | IC50 [3] | Activity (KB [4]) | Activity (KB [5]) | Activity (KB [6]) | Activity (KB [7]) | Activity (KB [8]) | Activity (KB [9]) | Activity (KB [10]) | Activity (KB [11]) | Activity (KB [12]) | Activity (KB [13]) | Activity (KB [14]) |
| --- | --- | --- | --- | --- | --- | --- | --- | --- | --- | --- | --- | --- | --- | --- | --- | --- | --- |
| Cn1cc(C2=C(c3nn(CCCN4CCCCC4)c4ncccc34)C(=O)N(c3ccc(Cl)cc3)C2=O)c2ccccc21 | > 100 µM | 28.7 µM | 1.8 µM | > 100 µM | > 100 µM | > 10 µM |  |  |  |  |  |  |  |  |  |  |  |
| Cn1cc(C2=C(c3nn(CCCN4CCOCC4)c4ncccc34)C(=O)NC2=O)c2ccccc21 | > 100 µM | > 100 µM | > 100 µM | > 100 µM | > 100 µM | 5.95 µM |  |  |  |  |  |  |  |  |  |  |  |
| Cn1cc(C2=C(c3nn(CCCN4CCCCC4)c4ncccc34)C(=O)N(c3ccccc3)C2=O)c2ccccc21 | 12.3 µM | 20.6 µM | 3.79 µM | 5.6 µM | 3.05 µM | > 10 µM | Active | Active | Active | Active | Active | Active | Active | Active | Active | Active | Active |
| COc1ccc(N2C(=O)C(c3cn(C)c4ccccc34)=C(c3nn(CCCN4CCCCC4)c4ncccc34)C2=O)cc1 | 3.34 µM | 30.3 µM | > 100 µM | 44 µM | 1.74 µM | > 10 µM |  |  |  |  |  |  |  |  |  |  |  |
| Cn1cc(C2=C(c3nn(CCCn4cccc4)c4ncccc34)C(=O)NC2=O)c2ccccc21 | > 100 µM | > 100 µM | 21.6 µM | > 100 µM | > 100 µM | 1.1 µM |  |  |  |  |  |  |  |  |  |  |  |
| Cn1cc(C2=C(c3nn(CCCN4CCCCC4)c4ncccc34)C(=O)N(c3ccccn3)C2=O)c2ccccc21 | 7.3 µM | > 100 µM | > 100 µM | > 100 µM | > 100 µM | > 10 µM |  |  |  |  |  |  |  |  |  |  |  |
| Cn1cc(C2=C(c3nn(CCCN4CCCCC4)c4ncccc34)C(=O)N(c3cccc4ccccc34)C2=O)c2ccccc21 | 1.83 µM | 2.82 µM | 3.18 µM | 13.4 µM | 0.22 µM | > 10 µM |  |  |  |  |  |  |  |  |  |  |  |
| Cn1cc(C2=C(c3nn(CCCO)c4ncccc34)C(=O)NC2=O)c2ccccc21 | > 100 µM | > 100 µM | 85.8 µM | > 100 µM | > 100 µM | 3.15 µM |  |  |  |  |  |  |  |  |  |  |  |
| Cn1cc(C2=C(c3nn(CCCn4ccnc4)c4ncccc34)C(=O)NC2=O)c2ccccc21 | > 100 µM | > 100 µM | 13.8 µM | > 100 µM | > 100 µM | 0.9 µM |  |  |  |  |  |  |  |  |  |  |  |
| Cn1cc(C2=C(c3nn(CCCn4cncn4)c4ncccc34)C(=O)N(c3ccccc3)C2=O)c2ccccc21 | > 100 µM | > 100 µM | > 100 µM | > 100 µM | > 100 µM | > 10 µM |  |  |  |  |  |  |  |  |  |  |  |
| Cn1cc(C2=C(c3n[nH]c4ncccc34)C(=O)N(c3cccc4ccccc34)C2=O)c2ccccc21 | > 100 µM | > 100 µM | > 100 µM | > 100 µM | > 100 µM | > 10 µM |  |  |  |  |  |  |  |  |  |  |  |
| Cn1cc(C2=C(c3nn(CCCn4cncn4)c4ncccc34)C(=O)NC2=O)c2ccccc21 | > 100 µM | > 100 µM | > 100 µM | > 100 µM | > 100 µM | 2.2 µM |  |  |  |  |  |  |  |  |  |  |  |
| CN(C)CCCn1nc(C2=C(c3cn(C)c4ccccc34)C(=O)NC2=O)c2cccnc21 | > 100 µM | > 100 µM | 50.4 µM | > 100 µM | > 100 µM | 0.72 µM |  |  |  |  |  |  |  |  |  |  |  |
| Cn1cc(C2=C(c3n[nH]c4ncccc34)C(=O)N(c3ccccc3)C2=O)c2ccccc21 | > 100 µM | > 100 µM | 3.26 µM | > 100 µM | > 100 µM | > 10 µM |  |  |  |  |  |  |  |  |  |  |  |
| Cn1cc(C2=C(c3nn(CCCn4ccnc4)c4ncccc34)C(=O)N(c3ccccc3)C2=O)c2ccccc21 | 1.44 µM | 1.56 µM | 5.51 µM | 6.8 µM | 34.8 µM | > 10 µM |  |  |  |  |  |  |  |  |  |  |  |
| CN1CCN(CCCn2nc(C3=C(c4cn(C)c5ccccc45)C(=O)NC3=O)c3cccnc32)CC1 | > 100 µM | > 100 µM | 46.7 µM | > 100 µM | > 100 µM | 1.86 µM |  |  |  |  |  |  |  |  |  |  |  |
| O=C1NC(=O)C(c2c[nH]c3ccccc23)=C1c1c[nH]c2ccccc12 [RO-316233] | 83.5 µM | 56.6 µM | 17.5 µM | 53.8 µM | > 100 µM | 0.35 µM |  |  |  |  |  |  |  |  |  |  |  |
| CN(C)CCCn1nc(C2=C(c3cn(C)c4ccccc34)C(=O)N(c3ccccc3)C2=O)c2cccnc21 | 5.84 µM | 13 µM | 1.7 µM | 14.1 µM | 31.2 µM | > 10 µM |  |  |  |  |  |  |  |  |  |  |  |
| Cn1cc(C2=C(c3nn(CCn4ccnc4)c4ncccc34)C(=O)NC2=O)c2ccccc21 | > 100 µM | > 100 µM | > 100 µM | > 100 µM | > 100 µM | 9.1 µM |  |  |  |  |  |  |  |  |  |  |  |
| Cn1cc(C2=C(c3n[nH]c4ncccc34)C(=O)NC2=O)c2ccccc21 | 46.1 µM | > 100 µM | > 100 µM | 62 µM | > 100 µM | > 10 µM |  |  |  |  |  |  |  |  |  |  |  |
| Cn1cc(C2=C(c3nn(CCCCn4ccnc4)c4ncccc34)C(=O)N(c3ccccc3)C2=O)c2ccccc21 | 7.54 µM | 21.7 µM | 5.03 µM | 47.3 µM | 1.76 µM | > 10 µM |  |  |  |  |  |  |  |  |  |  |  |
| Cn1cc(C2=C(c3nn(CCn4ccnc4)c4ncccc34)C(=O)N(c3ccccc3)C2=O)c2ccccc21 | 8.77 µM | 43.1 µM | 26.4 µM | > 100 µM | > 100 µM | > 10 µM |  |  |  |  |  |  |  |  |  |  |  |
| Cn1cc(C2=C(c3nn(CCCn4cccc4)c4ncccc34)C(=O)N(c3ccccc3)C2=O)c2ccccc21 | > 100 µM | > 100 µM | 36.6 µM | > 100 µM | > 100 µM | > 10 µM |  |  |  |  |  |  |  |  |  |  |  |
| Cn1cc(C2=C(c3nn(CCCN4CCCCC4)c4ncccc34)C(=O)NC2=O)c2ccccc21 | 42.3 µM | > 100 µM | 5.96 µM | 98 µM | 7.67 µM | 0.65 µM |  |  |  |  |  |  |  |  |  |  |  |
| Cn1cc(C2=C(c3nn(CCCCn4ccnc4)c4ncccc34)C(=O)NC2=O)c2ccccc21 | 23.5 µM | 2.38 µM | 31.8 µM | > 100 µM | 29.2 µM | 0.86 µM |  |  |  |  |  |  |  |  |  |  |  |
